Laboratory results as given in ChEMBL document CHEMBL1126627, “Synthesis and anti-HIV evaluation of D4T and D4T 5'-monophosphate prodrugs” (J Med Chem, 1993).
The source made the active and inactive calls. The calls are words filed in the database; no cut-off is given here.

Key:
[1] = Half-life estimated in human plasma; type: ADME
Procedure, shortened: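 Compounds incubated in human plasma. Breakdown followed by TLC separation, and half-life estimated from this.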

CEM-c113 [2] = assay: Antiviral activity measured in lymphocytic cell line (CEM-C113) infected with HIV-1 cell free supernatants; type: functional, cell-based; details: Homo sapiens
Procedure, shortened: (§1)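 CEM-Cl13 T-lymphoblastoid cells in RPMI 1640 with 5% heat-inactivated FCS at 37 °C, 5% CO2. Wells seeded with 10000 cells and given compound dilutions in triplicate (DMF stock diluted in water, at most 0.1% DMF final). Infected with HIV-1 LAV-Bru cell-free supernatant at 50-250 times the minimal infecting dose, cultured 7 days. MTT viability read at 540 nm. EC50 is the dose giving 50% protection from CPE. SI is IC50/EC50.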

[3] = target: Human immunodeficiency virus type 1 reverse transcriptase (Human immunodeficiency virus 1) (UniProt Q72547); assay: Selectivity index expressed as ratio of IC50 (CEM-C113) to EC50 from RT assay
Procedure, shortened: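 HIV-1 LAV-Bru cell-free supernatant used to infect CEM-Cl13 cells (10000/well, triplicate compound dilutions, 7-day culture). EC50 is 50% reduction of RT activity. SI is the ratio of the mock-infected MTT IC50 to this EC50.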

[4] = Selectivity index expressed as ratio of IC50 (CEM-C113) to EC50 from MTT assay; type: functional; procedure, shortened: as §1
CEM-c113 [5] = assay: Effective concentration that reduces HIV-induced cytopathic effect by 50% was determined by MTT assay.; type: functional, cell-based; details: Homo sapiens; procedure, shortened: as §1
[6] = Selectivity index expressed as ratio of IC50 (CEM-C113) to EC50 from MTT assay; inactive; type: functional; procedure, shortened: as §1

half-life [1] [h] | IC50 (CEM-c113 [2]) [µM] | Selectivity index [3] | Structure (SMILES) | Selectivity index [4] | EC50 (CEM-c113 [5]) [µM] | Selectivity index [6]
4 | 4 | 50 | CCCCCCCCCCCCCCCC(=O)OCC1C=CC(n2cc(C)c(=O)[nH]c2=O)O1 (centres undefined) | 40 | 0.1 | –
12 | 17 | – | CCCCCCCCCCCCCCCCOP(=O)(OCCC#N)OCC1C=CC(n2cc(C)c(=O)[nH]c2=O)O1 (centres undefined) | 4 | 4.3 | –
> 24 | 100 | 2000 | Cc1cn(C2C=CC(COP(=O)(O)OCC3C=CC(n4cc(C)c(=O)[nH]c4=O)O3)O2)c(=O)[nH]c1=O (centres undefined) | 5000 | 0.02 | –
– | 20 | 2000 | Cc1cn([C@H]2C[C@H](N=[N+]=[N-])[C@@H](CO)O2)c(=O)[nH]c1=O [ZIDOVUDINE] | 3330 | 0.006 | –
– | 10 | 200 | Cc1cn([C@H]2C=C[C@@H](CO)O2)c(=O)[nH]c1=O [STAVUDINE] | 125 | 0.08 | –
> 24 | 10 | 50 | CCCCCCCCCCCCCCCCOP(=O)(O)OCC1C=CC(n2cc(C)c(=O)[nH]c2=O)O1 (centres undefined) | 83 | 0.12 | –
> 24 | > 20 | – | CCCCCCCCCCCCCCCCNC(=O)OCC1C=CC(n2cc(C)c(=O)[nH]c2=O)O1 (centres undefined) | – | > 20 | inactive
12 | 17 | – | Cc1cn(C2C=CC(COP(=O)(OCCC#N)OCC3C=CC(n4cc(C)c(=O)[nH]c4=O)O3)O2)c(=O)[nH]c1=O (centres undefined) | 17 | 1 | –
> 24 | > 20 | – | CCCCCCCCCCCCCCCCOC(=O)OCC1C=CC(n2cc(C)c(=O)[nH]c2=O)O1 (centres undefined) | > 66 | 0.3 | –
